Test results: ChEMBL document CHEMBL4842317, “Discovery of novel 3-hydroxyandrosta-5,7-Diene-17-Carboxylic acid derivatives as anti-inflammatory bowel diseases (IBD) agents” (Eur J Med Chem, 2021)
The source made the active and inactive calls. The calls are words filed in the database; no cut-off is given here.

Legend:
[1] = system: RAW264.7; test: Inhibition of PI3K/Akt signaling in mouse RAW264.7 cells assessed as inhibition of LPS-induced NFkappB p-p65 accumulation at 1.25 uM in presence of LPS by western blot analysis; format: cell-based
How it was run: (§1)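 Lysates of LPS-stimulated RAW 264.7 cells (20–30 μg protein) are run on 10% SDS-PAGE, blotted, blocked with 5% milk, probed overnight at 4 °C (1:5,000), then detected with HRP secondary and ECL. Actin, GAPDH or H3 (nuclear fraction) serve as loading controls, with densitometry ratios. Blots are representative of three independent experiments; mean + SD (n = 3).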

[2] = system: Mus musculus; test: Antiinflammatory activity against DSS-induced colitis C57BL/6 mouse assessed as decrease in IL-1beta level in colon at 50 mg/kg, ip administered for 7 days; format: functional, organism-based; conditions: time 7.0 day
How it was run: (§2)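 Male C57BL/6 mice, 6 weeks old, 5 per group, given 3.5% DSS solution plus daily intraperitoneal drug (100 μL, in saline/castor oil/ethanol/DMSO 70:10:15:5) for 7 days. Colons collected after sacrifice. IL-1β is normalised per milligram of colonic protein. p-IκB-α and p-p65 in colonic protein are measured by Western blot. Bars give mean + SD.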

[3] = system: RAW264.7; test: Antiinflammatory activity against mouse RAW264.7 cells assessed as inhibition of LPS-induced IL-1 beta production measured after 24 hrs in presence of LPS by ELISA; format: functional, cell-based; conditions: dose 0.31-20 µM
How it was run: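 RAW 264.7 cells are seeded at 2 × 10^5 per well, grown 12 h, and given 100 ng/mL LPS with compound at 0.31 to 20 μM for 24 h. Supernatant IL-1β and IL-6 are quantified by ELISA. Mean + SD, n = 3.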

[4] = system: Mus musculus; test: Antiinflammatory activity against DSS-induced colitis C57BL/6 mouse assessed as decrease in p-IkB alpha level in colon at 25 mg/kg, ip administered for 7 days by western blot analysis; format: functional, organism-based; conditions: time 7.0 day; how it was run: as §2
[5] = system: RAW264.7; test: Inhibition of PI3K/Akt signaling in mouse RAW264.7 cells assessed as inhibition of LPS-induced NFkappB p-p65 accumulation in presence of LPS by western blot analysis; format: cell-based; conditions: dose 0.31-20 µM; how it was run: as §1
[6] = system: RAW264.7; test: Antiinflammatory activity against mouse RAW264.7 cells assessed as inhibition of LPS-induced COX2 mRNA expression incubated for 8 hrs in presence of LPS by qRT-PCR analysis; format: functional, cell-based; conditions: dose 0.31-20 µM
How it was run: (§3)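 RAW 264.7 cells are grown 12 h in six-well plates, then exposed to LPS (100 ng/ml) plus compound for 8 h. Reverse transcription is followed by SYBR Green qPCR with GAPDH as internal control. Relative expression is calculated by 2^-ΔΔCT versus the untreated control. Mean + SD from three independent experiments.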

[7] = system: RAW264.7; test: Antiinflammatory activity against mouse RAW264.7 cells assessed as inhibition of LPS-induced MCP-1 mRNA expression at 20 uM in presence of LPS by qRT-PCR analysis; format: functional, cell-based; how it was run: as §3
[8] = system: RAW264.7; test: Antiinflammatory activity against mouse RAW264.7 cells assessed as decrease in LPS-induced IL-1beta mRNA expression at 20 uM in presence of LPS by qRT-PCR analysis; format: functional, cell-based; how it was run: as §3
[9] = system: RAW264.7; test: Antiinflammatory activity against mouse RAW264.7 cells assessed as inhibition of LPS-induced NO production at 20 uM after 24 hrs by Griess assay; format: functional
How it was run: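 RAW 264.7 cells (1 × 10^5 cells/mL) are cultured 24 h, stimulated with LPS (100 ng/mL final), and treated with compounds from 100 μM downward for 24 h in DMEM with 10% FBS. Medium nitrite is measured by Griess reaction (sulfanilamide, naphthylethylenediamine, phosphoric acid, 10 min, room temperature, dark). Mean + SD from three independent experiments.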

[10] = system: RAW264.7; test: Inhibition of PI3K/Akt signaling in mouse RAW264.7 cells assessed as inhibition of LPS-induced Akt phosphorylation at 1.25 uM in presence of LPS by western blot analysis; format: cell-based; how it was run: as §1

Question: For `C[C@]12CC[C@H]3[C@@H](CC=C4C[C@@H](O)CC[C@@]43C)[C@@H]1CC[C@@H]2C(=O)n1ccnc1`, which inhibition [1] is on record?
Answer: Active

Question: What about the Activity [2] of the same compound?
Answer: Active

Question: What about the Activity [3] of the same compound?
Answer: Dose-Dependent Effect

Question: What about the Activity [4] of the same compound?
Answer: Active

Question: And the inhibition [5]?
Answer: Dose-Dependent Effect

Question: And the Activity [6]?
Answer: Dose-Dependent Effect

Question: What about the Activity [7] of the same compound?
Answer: Active

Question: And the Activity [8]?
Answer: Active

Question: What about the inhibition at 20 µM [9] of the same compound?
Answer: 100%

Question: What about the inhibition [10] of the same compound?
Answer: Active
